DNMT1 inh – human DNMT1 methyltransferase inhibitors, primary screen, biochemical, molecular beacon, fluorescence, HinP1I cleavage, uHTS; DNA (cytosine-5)-methyltransferase 1 (Homo sapiens), P26358; inhibition (reported as % activation of signal), % at 10 µM; 0.83% of 360,000 active; AID 588458, 2011; in the data active = inhibition above about 50%
SUMO1 PPI mod – modulators of SUMO1 protein-protein interactions, primary screen, biochemical, uHTS | SUMO1 binding to a labelled peptide, TR-FRET, 1 h | inhibition, % at 20 µM | 0.33% of 360,000 active; in the data active = inhibition above about 37%
Target sequence (P63165 whole entry, looked up): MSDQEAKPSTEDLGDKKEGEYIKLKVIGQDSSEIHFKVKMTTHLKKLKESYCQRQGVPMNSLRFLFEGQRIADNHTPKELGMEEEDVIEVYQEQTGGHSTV
Scp1 inh – Scp-1 phosphatase inhibitors, primary screen, biochemical, colorimetric, uHTS | 0.88% of 340,000 active | Carboxy-terminal domain RNA polymerase II polypeptide A small phosphatase 1 (Homo … | AID 493091, 2011 | Recombinant Scp1, phosphopeptide, malachite green phosphate absorbance | inhibition, % at 20 µM;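 active = inhibition above about 50% at 20 µM, limit read from the data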
Target sequence (Q9GZU7 76-261 limits assumed): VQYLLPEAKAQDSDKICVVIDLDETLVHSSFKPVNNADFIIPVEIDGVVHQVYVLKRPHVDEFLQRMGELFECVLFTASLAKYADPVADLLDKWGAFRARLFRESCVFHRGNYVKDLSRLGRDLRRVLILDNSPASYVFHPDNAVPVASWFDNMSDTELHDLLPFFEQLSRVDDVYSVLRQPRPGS
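assay system = SCP-1 phosphatase catalytic domain, residues 76-261 | buffer or medium = 50 mM Tris acetate pH 5.5, 0.005% Tween-20, 10 mM MgCl2 | incubation = enzyme reaction 45 min at room temperature, colour 5 min, stabilisation 30 min | signal = Phosphate-binding colour reagent, absorbance read at 630 nm | measure = % inhibition at 20 µM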
LMPTP inh – LMPTP phosphatase inhibitors, primary screen, biochemical, fluorescence intensity, uHTS; Low molecular weight phosphotyrosine protein phosphatase (Homo sapiens), P24666; recombinant LMPTP-A, OMFP fluorogenic substrate; inhibition, % at 20 µM; 0.22% of 360,000 active; AID 651560, 2012;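 active = compounds that cut the enzyme signal by at least half of the control window in the single-dose screen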
Target sequence (P24666 whole entry, looked up): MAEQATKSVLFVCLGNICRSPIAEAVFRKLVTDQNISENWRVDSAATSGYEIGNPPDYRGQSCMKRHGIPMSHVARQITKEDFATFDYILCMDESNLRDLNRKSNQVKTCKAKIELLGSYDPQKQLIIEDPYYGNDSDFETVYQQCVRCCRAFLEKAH
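Assay system: LMPTP-A phosphatase enzyme | Input: 0.625 nM enzyme | Also added: Fluorogenic phosphatase substrate OMFP at 400 µM final | Compound dosing: One test concentration per compound, 20 µM, with 3% DMSO overall | Schedule: 50 min enzyme reaction at room temperature, protected from light | Signal: Fluorescence intensity | Benchmarks: no-enzyme and uninhibited controls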
STEP inh – STEP phosphatase inhibitors, primary screen, biochemical, fluorescence intensity, uHTS. Tyrosine-protein phosphatase non-receptor type 5 (Homo sapiens), P54829. recombinant STEP, OMFP fluorogenic substrate. inhibition, % at 20 µM. 0.25% of 360,000 active;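 active = inhibition at 20 µM, scaled per plate between control wells, above about 37%, limit read from the data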
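Test system: STEP tyrosine phosphatase / Reagent: OMFP at 25 µM / Doses: 20 µM, 1% DMSO / Read-out: percent inhibition scaled to no-enzyme and uninhibited-enzyme controls, plate-pattern corrected / Detection: FITC-channel fluorescence of OMFP product / Medium: Bis-Tris buffer pH 6.0, 2.5 mM DTT, 0.005% Tween 20 / Schedule: 20 min at room temperature, dark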
Scp-1 conf – Scp-1 phosphatase inhibitors, retest, confirmation, biochemical, colorimetric, single concentration | shares compounds with Scp1 inh | recombinant SCP-1 catalytic domain, phosphate release, malachite green absorbance | inhibition, % at 20 µM | 61% of 2,500 active | AID 540281, 2011
MG interference – colorimetric readout interference by compounds, confirmation, artefact control for Scp-1 inhibitor project, biochemical, single concentration; Colorimetric interference counterscreen, malachite green absorbance 630 nm; apparent inhibition (interference), % at 20 µM; shares compounds with Scp1 inh; 2,500 tested, under 10 active; AID 540313, 2011;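 also: compounds added after enzyme reaction finished so only phosphate colour detection is probed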
Scp-1 Tm shift – Scp-1 binding by thermal shift, confirmation, orthogonal assay for Scp-1 inhibitor project, biophysical, differential scanning fluorimetry; shares compounds with Scp1 inh; Recombinant SCP1, Sypro Orange thermal shift Tm; thermal shift relative to vanadate control, % at 40 µM; 25% of 1,500 active;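 active = substances whose mean melting-temperature shift, as a percentage of the reference inhibitor's shift, reaches about 5.3%, limit read from the data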
DNMT1 inh conf – DNMT1 methyltransferase inhibitor retest, confirmation, biochemical, molecular beacon, fluorescence, single concentration | DNMT1 molecular beacon HinP1I cleavage | 8% of 2,300 active | shares compounds with DNMT1 inh | AID 602385, 2012 | inhibition, % at 10 µM;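 active = average inhibition of at least 30% in the single-concentration confirmation test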
Beacon interf – counter-screen for DNMT1 inhibitors: spectral interference. shares compounds with DNMT1 inh. DNMT1 molecular beacon spectral interference counterscreen, fluorescence 485/520. activation (fluorescence interference), % at 10 µM. 1% of 2,300 active;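 active = activation of at least 30% at 10 µM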;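 also: DNMT1 catalytic domain with a HinP1I cleavage step and a FAM/dabcyl DNA beacon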
Large screens that a line does not name were inactive (follow-up assays come after a bar, where shown). Sampled rows, rich in hits. Any-hit rate of the full collection: about 1.7%.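 The calls were made as follows, unless noted: active = inhibition of at least 30% at 20 µM; inactive = the rest.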

O=C(C=Cc1ccco1)c1ccco1	none
Cc1ccc(C)c(NC(=O)CCC(=O)NN=C2CCCC2)c1	none
Cn1c(N)c(C(=O)COC(=O)/C=C/c2ccccc2F)c(=O)n(C)c1=O	none
Cc1cc(NC(=O)CSc2sc3c(O)cc(=O)[nH]c3c2C#N)ccc1Br	DNMT1 inh 61.1, Scp1 inh 59.1 | Scp-1 conf 51.9 | MG interference inactive | Scp-1 Tm shift 16.6 | DNMT1 inh conf inactive | Beacon interf inactive
O=C(/C=C/c1ccco1)N(c1ccccn1)c1ccccn1	DNMT1 inh 96.8, Scp1 inh 65.0 | Scp-1 conf 69.2 | MG interference inactive | Scp-1 Tm shift 6.3 | DNMT1 inh conf inactive | Beacon interf inactive
Cc1ccc(NC(=O)C2CCN(S(=O)(=O)c3ccc4c(c3)NC(=O)C(C)S4)CC2)cc1Cl (centres undefined)	none
O=C1NC(=Nc2ccc(Cl)cc2)/C(=C/c2ccco2)S1	DNMT1 inh 77, Scp1 inh 93, STEP inh 61 | Scp-1 conf 80 | MG interference inactive | Scp-1 Tm shift 7.8 | DNMT1 inh conf inactive | Beacon interf inactive
CC(C)[C@H](NC(=O)Cc1ccccc1)C(=O)OCc1cc(=O)n2c(n1)sc1ccccc12	DNMT1 inh 88, Scp1 inh 76 | Scp-1 conf 59 | MG interference inactive | Scp-1 Tm shift inactive | DNMT1 inh conf inactive | Beacon interf inactive
O=C(COC(=O)c1ccccc1)NCc1ccco1	DNMT1 inh 74, Scp1 inh 104 | Scp-1 conf 63 | MG interference inactive | Scp-1 Tm shift inactive | DNMT1 inh conf inactive | Beacon interf inactive
O=C(COC(=O)/C=C/c1ccco1)NCc1ccco1	DNMT1 inh 52, Scp1 inh 72 | Scp-1 conf 82 | MG interference inactive | Scp-1 Tm shift inactive | DNMT1 inh conf inactive | Beacon interf inactive
COc1ccccc1NCCC(=O)OCC(=O)NCc1ccco1	DNMT1 inh 51, Scp1 inh 75 | Scp-1 conf 64 | MG interference inactive | Scp-1 Tm shift inactive | DNMT1 inh conf inactive | Beacon interf inactive
CCC(CO)N=C1CC(C)(C)CC(=O)/C1=C(/O)CCCN1C(=O)c2ccccc2C1=O (centres undefined)	none
O=C(CSc1ccsc1[N+](=O)[O-])Nc1cccc(F)c1	DNMT1 inh 96, Scp1 inh 75 | Scp-1 conf 59 | MG interference inactive | Scp-1 Tm shift 9.1 | DNMT1 inh conf inactive | Beacon interf inactive
Cc1ccc(S(=O)(=O)N(CC(=O)O)Cc2ccco2)cc1	DNMT1 inh 76, Scp1 inh 93 | Scp-1 conf 61 | MG interference inactive | Scp-1 Tm shift inactive | DNMT1 inh conf inactive | Beacon interf inactive
CCOC(=O)C1(C)CCCN(C(=O)c2ccc3ccccc3c2)C1 (centres undefined)	none (no result: Scp1 inh)
Cc1cc(Br)ccc1SCC(=O)OCC(=O)NCc1ccco1	DNMT1 inh 82, Scp1 inh 75 | Scp-1 conf 61 | MG interference inactive | Scp-1 Tm shift inactive | DNMT1 inh conf inactive | Beacon interf inactive
C[C@H]1CN([C@@H](C)CO)C(=O)CCCn2nncc2CO[C@@H]1CN(C)Cc1cccc(C(=O)O)c1	none (no result: Scp1 inh)
O=C(NC1CC1)C1CCN(S(=O)(=O)c2cc([N+](=O)[O-])ccc2Cl)CC1	DNMT1 inh 89.7, Scp1 inh 75.7 | Scp-1 conf 68.9 | MG interference inactive | Scp-1 Tm shift 11.4 | DNMT1 inh conf inactive | Beacon interf inactive
O=C(Nc1cccc(Oc2ccccc2)c1)C1Cc2c(-c3cccc(F)c3)ccnc2O1 (centres undefined)	none (no result: Scp1 inh)
CCCCn1c(N)c(N(CC(C)C)C(=O)C2CC(=O)N(Cc3ccccc3)C2)c(=O)[nH]c1=O (centres undefined)	none | Scp-1 conf inactive | MG interference inactive
COCCNC(=O)C1(C)CCN(C(=O)c2ccc3sccc3c2)C1 (centres undefined)	none (no result: Scp1 inh)
O=C(NCCc1ccccc1)c1ccc(-c2ccc(F)cc2)o1	none
CC(C)[C@H](NC(=O)c1ccco1)C(=O)OCc1cc(=O)n2c(n1)sc1ccccc12	DNMT1 inh 83.9, Scp1 inh 82.9 | Scp-1 conf 59.5 | MG interference inactive | Scp-1 Tm shift inactive | DNMT1 inh conf inactive | Beacon interf inactive
Cn1nc(CC(=O)NCc2cccc3ccccc23)c2ccccc2c1=O	none
C=CCn1c(SC(F)F)nc2scc(-c3ccco3)c2c1=O	none
CC(=O)c1ccc2c(c1)C1C=CCC1C(c1ccncc1)N2 (centres undefined)	none
CC(C)(C)c1cc(CCC(=O)NCC2CCCO2)cc(C(C)(C)C)c1O (centres undefined)	none
CC(=O)N1CCC(=NNc2ccnc3cc(Cl)ccc23)CC1	none
CC1CCC2(CC1)NC(=O)N(CC(=O)Nc1sc3c(c1C(N)=O)CCC3)C2=O (centres undefined)	DNMT1 inh 70, Scp1 inh 86 | Scp-1 conf 65 | MG interference inactive | Scp-1 Tm shift 12 | DNMT1 inh conf inactive | Beacon interf inactive

High-throughput results deposited in PubChem BioAssay by Sanford-Burnham Center for Chemical Genomics.
